Experimental findings from ChEMBL document CHEMBL4196059, “Design, synthesis, and biological evaluation of stable β6.3-Helices: Discovery of non-hemolytic antibacterial peptides” (Eur J Med Chem, 2018) are described below.

Structures are written as SMILES. Calls of active or inactive are those of the source. The calls are words filed in the database; no cut-off is given here.

Data set [1] can be described thus: Hemolytic activity against human RBC at 50 uM after 1 hr by Drabkin's assay relative to control. Format: ADME, cell-based, Erythrocyte. To be noted: human red blood cells (erythrocytes), read-out: Activity.
Data set [2] can be described thus: Hemolytic activity against human RBC at 25 uM after 1 hr by Drabkin's assay relative to control. The class given is ADME, cell-based, Erythrocyte. Particulars: human red blood cells (erythrocytes), read-out: Activity.
Data set [3] is described as follows: Hemolytic activity against human RBC at 12.5 uM after 1 hr by Drabkin's assay relative to control. To be noted: human red blood cells (erythrocytes), read-out: Activity. Format: ADME, cell-based, Erythrocyte.
Data set [4] in a line: Hemolytic activity against human RBC at 6.25 uM after 1 hr by Drabkin's assay relative to control. Format: ADME, cell-based, Erythrocyte. Particulars: human red blood cells (erythrocytes), read-out: Activity.
Data set [5] in a line: Hemolytic activity against human RBC at 3.125 uM after 1 hr by Drabkin's assay relative to control. The class given is ADME, cell-based, Erythrocyte. Particulars: human red blood cells (erythrocytes), read-out: Activity.
Data set [6] can be described thus: Hemolytic activity against human RBC at 1.56 uM after 1 hr by Drabkin's assay relative to control. The class given is ADME, cell-based, Erythrocyte. Particulars: human red blood cells (erythrocytes), read-out: Activity.
Data set [7] is described as follows: Hemolytic activity against human RBC at 0.78 uM after 1 hr by Drabkin's assay relative to control. To be noted: human red blood cells (erythrocytes), read-out: Activity. Format: ADME, cell-based, Erythrocyte.
A short description of data set [8]: Hemolytic activity against human RBC at 0.39 uM after 1 hr by Drabkin's assay relative to control. Format: ADME, cell-based, Erythrocyte. Particulars: human red blood cells (erythrocytes), read-out: Activity.
The nature of data set [9]: Hemolytic activity against human RBC at 100 uM after 1 hr by Drabkin's assay relative to control. The class given is ADME, cell-based, Erythrocyte. Particulars: human red blood cells (erythrocytes), read-out: Activity.
A further data set relates to Erythrocyte. Kind of data set: Hemolytic activity against human RBC after 1 hr by Drabkin's assay. Format: ADME, cell-based.
Another data set concerns Lipid bilayer. Kind of data set: Induction of pore formation in POPC vesicles at 20 uM after 3 hrs by carboxyfluorescein dye leakage assay. Particulars: in the assay text read “after 3 mins” for “after 3 hrs”. Summed up:
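POPC or DOPC liposomes were hydrated in 10 mM HEPES, 100 mM KCl, pH 7.4, containing 50 mM carboxyfluorescein. Size was checked by dynamic light scattering, and vesicles were used at 2.2×10^10 per mL. Peptide at 20 μM was equilibrated with vesicles for 3 min, and dye leakage was measured.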

Another data set concerns Staphylococcus aureus. Kind of data set: Growth inhibition of methicillin-resistant Staphylococcus aureus ATCC 43300 at 32 ug/ml after 18 hrs. The class given is functional. Particulars: ATCC 43300, 18 h, read-out: GI. Summed up:
(§1)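 Mid-log cultures in cation-adjusted Mueller Hinton broth were added at 5×10^5 CFU/mL to wells at a final compound concentration of 32 μg/mL. Plates stood at 37 °C for 18 h. Growth was read by OD600, and % inhibition was computed against media-only and untreated-bacteria controls.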

For the next data set, the system named is Escherichia coli. Kind of data set: Growth inhibition of Escherichia coli ATCC 25922 at 32 ug/ml after 18 hrs. Particulars: ATCC 25922, 18 h, read-out: GI. The class given is functional. An outline of the steps:
(§2)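 Mid-log cultures were prepared as above and seeded at 5×10^5 CFU/mL with compound at a final 32 μg/mL, then held static at 37 °C for 18 h. Growth was read as OD600. Percent inhibition was calculated against media-only and bacteria-only controls on the same plate.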

The next data set has as its system Klebsiella pneumoniae. Kind of data set: Growth inhibition of multidrug-resistant Klebsiella pneumoniae ATCC 700603 at 32 ug/ml after 18 hrs. Format: functional. Particulars: ATCC 700603, 18 h, read-out: GI. An outline of the steps: as §1
The test system of another data set is Pseudomonas aeruginosa. Kind of data set: Growth inhibition of Pseudomonas aeruginosa ATCC 27853 at 32 ug/ml after 18 hrs. Particulars: ATCC 27853, 18 h, read-out: GI. Format: functional. An outline of the steps: as §2
For the next data set, the system named is Acinetobacter baumannii. Kind of data set: Growth inhibition of Acinetobacter baumannii ATCC 19606 at 32 ug/ml after 18 hrs. To be noted: ATCC 19606 = CIP 70.34 = JCM 6841, 18 h, read-out: GI. Format: functional. Summed up:
as §2

A further data set relates to Cryptococcus neoformans. Kind of data set: Growth inhibition of Cryptococcus neoformans H99 ATCC 208821 at 32 ug/ml after 24 hrs by resazurin dye-based microspectrophotometric assay. Format: functional. Particulars: var. grubii H99 ATCC 208821, 24 h, read-out: GI. An outline of the steps:
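Yeasts were grown 3 days on YPD agar at 30 °C, suspended from five colonies and diluted in YNB broth to a final 2.5×10^3 CFU/mL. Compound at a final 32 μg/mL; incubated 24 h at 35 °C without shaking. C. albicans was read at OD530. C. neoformans was read as OD600–570 after resazurin (0.001% final) and a further 2 h at 35 °C. Fluconazole was the standard.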
A general note: Alamar Blue is a resazurin reagent that responds to reducing activity.

A further data set has as its system Candida albicans. Kind of data set: Growth inhibition of Candida albicans ATCC 90028 at 32 ug/ml after 24 hrs by OD530 light-scattering microspectrophotometric method. To be noted: ATCC 90028, 24 h, read-out: GI.

Take `O=CN1CCCN1C(=O)N1CCC[C@H]1C(=O)N1CCCN1C(=O)N1CCC[C@H]1C(=O)N1CCCN1C(=O)N1CCC[C@H]1C(=O)N1CCCN1C(=O)N1CCC[C@H]1C(=O)N1CCCN1C(=O)N1CCC[C@H]1C(=O)NCCO`: the hemolysis at 1 h, 50 µM in [1] was -0.361%. Also, the hemolysis at 1 h, 25 µM in data set [2] came to 0%. In [3], the hemolysis at 1 h, 12.5 µM was -0.913%. In data set [4], the hemolysis at 1 h, 6.25 µM is -0.361%. Further, the hemolysis at 1 h, 3.125 µM in data set [5] came to 0.02%. Also, the hemolysis at 1 h, 1.56 µM in data set [6] was -0.452%. Moreover, the hemolysis at 1 h, 0.78 µM in data set [7] is 0.08%. Also, in [8], the hemolysis at 1 h, 0.39 µM was 0.361%. For the same molecule, the hemolysis at 1 h, 100 µM in [9] was -0.251%. For the same molecule, the Activity result with Erythrocyte is recorded as “Dose-dependent effect”. The result in the data set with Lipid bilayer was inactive.

For the molecule `CC(C)(C)OC(=O)[C@@H]1CCCN1C(=O)N1CCCN1C(=O)[C@@H]1CCCN1C(=O)N1CCCN1C(=O)[C@@H]1CCCN1C(=O)N1CCCN1C(=O)[C@@H]1CCCN1C(=O)N1CCCN1C(=O)[C@@H]1CCCN1C(=O)N1CCCN1C(=O)[C@@H]1CCCN1C(=O)N1CCCN1C(=O)[C@@H]1CCCN1C(=O)N1CCCN1C(=O)[C@@H]1CCCN1C(=O)N1CCCN1`, the result with Lipid bilayer was inactive.

As to `O=C(OCc1ccccc1)N1CCCN1C(=O)[C@@H]1CCCN1C(=O)N1CCCN1C(=O)[C@@H]1CCCN1C(=O)N1CCCN1C(=O)[C@@H]1CCCN1C(=O)N1CCCN1C(=O)[C@@H]1CCCN1C(=O)N1CCCN1C(=O)[C@@H]1CCCN1C(=O)N1CCCN1C(=O)[C@@H]1CCCN1C(=O)N1CCCN1C(=O)[C@@H]1CCCN1C(=O)N1CCCN1C(=O)[C@@H]1CCCN1`, the inhibition of growth at 32 µg/mL was 28.6% in the data set with Staphylococcus aureus; 14.8% in the data set on Escherichia coli; 14.8% in the data set with Klebsiella pneumoniae; -2.53% in the data set on Pseudomonas aeruginosa; 38.4% in the data set with Acinetobacter baumannii; 0.967% in the data set with Cryptococcus neoformans. Moreover, the inhibition of growth at 32 µg/mL in the data set with Candida albicans was determined as 4.07%. Also, the outcome with Lipid bilayer was inactive.

Consider `CC(C)(C)OC(=O)[C@@H]1CCCN1C(=O)N1CCCN1C(=O)[C@@H]1CCCN1C(=O)N1CCCN1C(=O)[C@@H]1CCCN1C(=O)N1CCCN1C(=O)[C@@H]1CCCN1C(=O)N1CCCN1`, for which the Activity entry with Erythrocyte is reported as “Dose-dependent effect”. For the same molecule, the inhibition of growth at 32 µg/mL with Staphylococcus aureus is 5.04%; in the data set on Escherichia coli it was 4.06%; with Klebsiella pneumoniae, 4.07%; in the data set with Pseudomonas aeruginosa, 4.45%; with Acinetobacter baumannii, -8.79%; in the data set with Cryptococcus neoformans, -4.84%. For the same molecule, in the data set with Candida albicans, the inhibition of growth at 32 µg/mL was 4.64%. In the data set with Lipid bilayer, the result was inactive.

As for `CC(C)(C)OC(=O)[C@@H]1CCCN1C(=O)N1CCCN1C(=O)[C@@H]1CCCN1C(=O)N1CCCN1C(=O)[C@@H]1CCCN1C(=O)N1CCCN1C(=O)[C@@H]1CCCN1C(=O)N1CCCN1C(=O)[C@@H]1CCCN1C(=O)N1CCCN1C(=O)[C@@H]1CCCN1C(=O)N1CCCN1C(=O)[C@@H]1CCCN1C(=O)N1CCCN1C(=O)[C@@H]1CCCN1C(=O)N1CCCN1.Cl`, in data set [1], the hemolysis at 1 h, 50 µM stood at 0%. Also, the hemolysis at 1 h, 25 µM in [2] was -0.271%. Further, the hemolysis at 1 h, 12.5 µM in data set [3] was determined as 0.181%. The hemolysis at 1 h, 6.25 µM in data set [4] was 0%. For the same molecule, the hemolysis at 1 h, 3.125 µM in [5] was -0.361%. Besides, the hemolysis at 1 h, 1.56 µM in data set [6] amounted to 0%. Besides, in data set [7], the hemolysis at 1 h, 0.78 µM is -0.903%. Besides, the hemolysis at 1 h, 0.39 µM in data set [8] was -0.181%. For the same molecule, the hemolysis at 1 h, 100 µM in data set [9] was -0.181%. In the data set with Erythrocyte, the Activity entry is given as “Dose-dependent effect”.
